Test results as given in publication PMC6828636 (European Journal of Drug Metabolism and Pharmacokinetics, 2019).
Like-named read-outs stand apart in the source and are kept apart here.

Columns and labels:
[1] = assay type: in vivo, human; conditions: healthy male volunteers
[2] = cited from earlier work
[3] = Phase I study: darolutamide effect on rosuvastatin pharmacokinetics; assay type: in vivo, human
CYP1A2 = biological target: T1, CYP1A2 (Homo sapiens, UniProt P05177); assay: biochemical; assay type: in vitro ADME; conditions: read-out: IC50, CYP1A2; human liver microsomes; substrate phenacetin
T1 sequence (P05177 1-516): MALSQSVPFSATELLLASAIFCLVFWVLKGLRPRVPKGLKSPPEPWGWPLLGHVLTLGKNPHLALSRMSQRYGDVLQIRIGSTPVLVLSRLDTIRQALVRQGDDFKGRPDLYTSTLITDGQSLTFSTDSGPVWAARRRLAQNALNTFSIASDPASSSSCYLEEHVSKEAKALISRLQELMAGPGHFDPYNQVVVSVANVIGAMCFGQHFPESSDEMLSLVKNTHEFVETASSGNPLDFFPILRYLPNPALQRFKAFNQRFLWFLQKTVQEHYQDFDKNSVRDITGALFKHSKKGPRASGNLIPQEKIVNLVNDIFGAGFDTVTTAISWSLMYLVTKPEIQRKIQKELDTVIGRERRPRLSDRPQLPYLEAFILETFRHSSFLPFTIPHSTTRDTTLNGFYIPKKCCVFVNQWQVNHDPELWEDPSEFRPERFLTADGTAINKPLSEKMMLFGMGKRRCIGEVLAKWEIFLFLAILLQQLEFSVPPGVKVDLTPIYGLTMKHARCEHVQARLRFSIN

CYP2D6 = CYP2D6 (Homo sapiens, UniProt P10635); assay: CYP2D6 inhibition in human liver microsomes; assay type: in vitro ADME; conditions: read-out: IC50, CYP2D6; human liver microsomes; substrate dextromethorphan
CYP2D6, sequence (P10635 whole entry, canonical isoform): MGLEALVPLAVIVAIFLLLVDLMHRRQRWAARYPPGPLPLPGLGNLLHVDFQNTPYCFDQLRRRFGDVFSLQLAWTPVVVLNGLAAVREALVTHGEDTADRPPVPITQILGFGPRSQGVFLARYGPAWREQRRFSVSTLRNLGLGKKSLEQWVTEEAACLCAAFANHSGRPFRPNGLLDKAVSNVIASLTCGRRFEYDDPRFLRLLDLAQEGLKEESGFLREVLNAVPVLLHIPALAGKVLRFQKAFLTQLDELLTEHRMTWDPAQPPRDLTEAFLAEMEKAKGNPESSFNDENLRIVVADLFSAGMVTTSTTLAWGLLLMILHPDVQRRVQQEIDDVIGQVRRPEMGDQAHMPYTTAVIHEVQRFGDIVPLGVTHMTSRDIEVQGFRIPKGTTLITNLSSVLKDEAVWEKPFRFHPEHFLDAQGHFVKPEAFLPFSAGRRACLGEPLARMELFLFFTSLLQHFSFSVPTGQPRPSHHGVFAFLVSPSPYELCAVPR
Procedure, shortened: (§1)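 Pooled human liver microsomes were incubated with standard CYP-selective substrates, with and without test compound at 0.03–100 μM. Standard selective inhibitors for each isoform ran in parallel as positive controls. Read-out was IC50. For CYP3A4 only, time-dependent inhibition was also tested after 30 min preincubation, using midazolam and testosterone as substrates.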

CYP2C8 = biological target: T2, CYP2C8 (Homo sapiens, UniProt P10632); assay: CYP2C8 inhibition in human liver microsomes; assay type: in vitro ADME; conditions: read-out: IC50, CYP2C8; human liver microsomes; substrate amodiaquine
T2 sequence (P10632 1-490): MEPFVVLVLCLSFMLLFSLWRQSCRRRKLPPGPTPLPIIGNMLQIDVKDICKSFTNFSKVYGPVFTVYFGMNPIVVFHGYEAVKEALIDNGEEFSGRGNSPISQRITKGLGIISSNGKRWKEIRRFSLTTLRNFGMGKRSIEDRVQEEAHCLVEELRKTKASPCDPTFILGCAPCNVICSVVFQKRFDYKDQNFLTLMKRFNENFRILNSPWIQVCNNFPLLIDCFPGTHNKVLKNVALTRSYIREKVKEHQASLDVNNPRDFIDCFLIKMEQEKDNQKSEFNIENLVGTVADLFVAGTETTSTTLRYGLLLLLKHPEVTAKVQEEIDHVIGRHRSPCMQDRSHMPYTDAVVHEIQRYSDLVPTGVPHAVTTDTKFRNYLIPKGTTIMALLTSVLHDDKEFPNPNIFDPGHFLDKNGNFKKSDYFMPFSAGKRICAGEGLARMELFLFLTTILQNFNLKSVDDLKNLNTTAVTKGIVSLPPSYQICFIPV
Procedure, shortened: as §1

CYP2E1 = CYP2E1 (Homo sapiens, UniProt P05181); assay: CYP2E1 inhibition in human liver microsomes; assay type: in vitro ADME; conditions: read-out: IC50, CYP2E1; human liver microsomes; substrate chlorzoxazone
CYP2E1, sequence (P05181 whole entry): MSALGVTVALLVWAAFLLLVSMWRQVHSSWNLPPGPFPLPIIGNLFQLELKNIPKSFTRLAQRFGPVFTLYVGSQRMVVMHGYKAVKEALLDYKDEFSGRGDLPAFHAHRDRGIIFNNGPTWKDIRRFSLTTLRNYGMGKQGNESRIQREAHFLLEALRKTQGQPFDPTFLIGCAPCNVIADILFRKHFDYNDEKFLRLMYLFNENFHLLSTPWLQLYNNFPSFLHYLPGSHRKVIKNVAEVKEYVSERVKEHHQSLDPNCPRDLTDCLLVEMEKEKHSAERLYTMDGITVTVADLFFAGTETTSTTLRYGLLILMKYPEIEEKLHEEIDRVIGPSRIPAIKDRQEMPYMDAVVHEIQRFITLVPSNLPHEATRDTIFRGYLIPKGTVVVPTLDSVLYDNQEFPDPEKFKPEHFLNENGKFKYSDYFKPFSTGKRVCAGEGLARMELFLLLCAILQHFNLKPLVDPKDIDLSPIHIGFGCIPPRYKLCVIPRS
Procedure, shortened: as §1

CYP2A6 = biological target: T3, CYP2A6 (Homo sapiens, UniProt P11509); assay: CYP2A6 inhibition in human liver microsomes; assay type: in vitro ADME; conditions: read-out: IC50, CYP2A6; human liver microsomes; substrate coumarin
T3 sequence (P11509 1-494): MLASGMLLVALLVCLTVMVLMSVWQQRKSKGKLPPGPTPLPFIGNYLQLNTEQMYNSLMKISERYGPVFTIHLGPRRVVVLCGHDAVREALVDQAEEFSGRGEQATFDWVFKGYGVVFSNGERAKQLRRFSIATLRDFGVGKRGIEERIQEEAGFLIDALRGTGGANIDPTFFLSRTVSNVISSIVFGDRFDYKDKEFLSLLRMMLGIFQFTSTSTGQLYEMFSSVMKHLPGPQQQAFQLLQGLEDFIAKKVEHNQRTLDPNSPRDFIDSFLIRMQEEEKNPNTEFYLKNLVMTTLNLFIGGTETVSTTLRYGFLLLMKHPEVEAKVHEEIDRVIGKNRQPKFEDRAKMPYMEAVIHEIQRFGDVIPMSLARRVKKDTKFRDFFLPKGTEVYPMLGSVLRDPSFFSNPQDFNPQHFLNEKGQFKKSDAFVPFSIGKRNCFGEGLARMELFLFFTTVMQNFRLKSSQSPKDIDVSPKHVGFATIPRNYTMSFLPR
Procedure, shortened: as §1

[4] = Clinical plasma and intestinal concentrations of darolutamide; parameters: species or system human
CYP2C19 = CYP2C19 (Homo sapiens, UniProt P33261); assay: CYP2C19 inhibition in human liver microsomes; assay type: in vitro ADME; conditions: read-out: IC50, CYP2C19; human liver microsomes; substrate S-mephenytoin
CYP2C19, sequence (P33261 whole entry): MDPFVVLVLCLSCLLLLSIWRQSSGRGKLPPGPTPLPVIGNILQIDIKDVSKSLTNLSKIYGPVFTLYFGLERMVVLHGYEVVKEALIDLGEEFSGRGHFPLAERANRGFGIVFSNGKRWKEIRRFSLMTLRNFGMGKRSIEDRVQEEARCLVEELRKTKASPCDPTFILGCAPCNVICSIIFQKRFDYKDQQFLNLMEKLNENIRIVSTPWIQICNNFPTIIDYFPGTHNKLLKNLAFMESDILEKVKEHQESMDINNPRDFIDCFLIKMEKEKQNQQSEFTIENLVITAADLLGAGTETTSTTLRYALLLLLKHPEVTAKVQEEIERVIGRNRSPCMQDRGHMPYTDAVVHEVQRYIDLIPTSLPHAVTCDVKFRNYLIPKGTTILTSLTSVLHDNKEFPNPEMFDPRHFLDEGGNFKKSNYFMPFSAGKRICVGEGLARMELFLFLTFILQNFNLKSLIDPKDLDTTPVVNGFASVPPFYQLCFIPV
Procedure, shortened: as §1

CYP3A4 = CYP3A4 (Homo sapiens, UniProt P08684); assay: CYP3A4 inhibition in human liver microsomes; assay type: in vitro ADME; conditions: human liver microsomes
CYP3A4, sequence (P08684 whole entry): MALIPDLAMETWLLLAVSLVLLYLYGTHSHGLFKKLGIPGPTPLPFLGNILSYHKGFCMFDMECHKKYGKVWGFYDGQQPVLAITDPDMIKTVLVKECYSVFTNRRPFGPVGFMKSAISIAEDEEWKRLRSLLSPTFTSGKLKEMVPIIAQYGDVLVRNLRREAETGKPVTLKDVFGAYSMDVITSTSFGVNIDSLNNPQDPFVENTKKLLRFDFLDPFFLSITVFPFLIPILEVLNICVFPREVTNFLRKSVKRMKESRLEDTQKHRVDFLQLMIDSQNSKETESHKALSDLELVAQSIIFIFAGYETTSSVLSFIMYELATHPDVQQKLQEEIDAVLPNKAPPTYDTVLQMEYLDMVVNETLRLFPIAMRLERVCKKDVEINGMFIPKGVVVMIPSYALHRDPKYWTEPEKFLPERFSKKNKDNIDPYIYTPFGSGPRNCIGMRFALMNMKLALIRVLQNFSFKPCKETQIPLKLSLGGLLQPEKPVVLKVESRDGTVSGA
Procedure, shortened: as §1

CYP2C9 = CYP2C9 (Homo sapiens, UniProt P11712); assay: CYP2C9 inhibition in human liver microsomes; assay type: in vitro ADME; conditions: read-out: IC50, CYP2C9; human liver microsomes; substrate diclofenac
CYP2C9, sequence (P11712 whole entry): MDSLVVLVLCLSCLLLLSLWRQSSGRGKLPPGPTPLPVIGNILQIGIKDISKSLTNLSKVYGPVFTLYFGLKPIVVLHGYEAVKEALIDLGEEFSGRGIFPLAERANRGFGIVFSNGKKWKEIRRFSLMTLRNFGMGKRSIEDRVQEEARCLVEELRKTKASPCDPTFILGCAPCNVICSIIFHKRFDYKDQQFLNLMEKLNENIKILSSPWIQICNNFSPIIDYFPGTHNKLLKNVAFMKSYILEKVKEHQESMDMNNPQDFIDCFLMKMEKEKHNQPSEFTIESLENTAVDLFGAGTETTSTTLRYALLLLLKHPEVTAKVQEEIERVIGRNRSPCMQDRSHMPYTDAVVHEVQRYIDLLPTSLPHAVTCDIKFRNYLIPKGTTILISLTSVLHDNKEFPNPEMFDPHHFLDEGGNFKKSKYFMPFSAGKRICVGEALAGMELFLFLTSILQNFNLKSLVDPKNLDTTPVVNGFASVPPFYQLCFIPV
Procedure, shortened: as §1

CYP2B6 = biological target: T4, CYP2B6 (Homo sapiens, UniProt P20813); assay: biochemical; assay type: in vitro ADME; conditions: read-out: IC50, CYP2B6; human liver microsomes; substrate bupropion
T4 sequence (P20813 1-491): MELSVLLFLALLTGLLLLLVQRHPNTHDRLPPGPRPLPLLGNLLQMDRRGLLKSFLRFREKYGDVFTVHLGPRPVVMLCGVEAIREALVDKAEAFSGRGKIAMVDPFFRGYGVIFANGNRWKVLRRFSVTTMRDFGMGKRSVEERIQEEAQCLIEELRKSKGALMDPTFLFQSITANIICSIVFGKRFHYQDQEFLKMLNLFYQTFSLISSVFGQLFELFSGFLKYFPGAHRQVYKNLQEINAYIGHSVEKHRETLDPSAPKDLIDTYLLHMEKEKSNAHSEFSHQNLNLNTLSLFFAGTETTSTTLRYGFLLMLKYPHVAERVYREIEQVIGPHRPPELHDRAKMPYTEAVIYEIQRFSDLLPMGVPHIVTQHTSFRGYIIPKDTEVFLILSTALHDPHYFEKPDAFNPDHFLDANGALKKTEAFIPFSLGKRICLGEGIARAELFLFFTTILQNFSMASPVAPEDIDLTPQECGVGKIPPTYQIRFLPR

UGT1A1 = biological target: T5, UGT1A1 (Homo sapiens, UniProt P22309); assay: UGT1A1 inhibition in human liver microsomes; assay type: in vitro ADME; conditions: read-out: IC50, UGT1A1, substrate estradiol
T5 sequence (P22309 26-533): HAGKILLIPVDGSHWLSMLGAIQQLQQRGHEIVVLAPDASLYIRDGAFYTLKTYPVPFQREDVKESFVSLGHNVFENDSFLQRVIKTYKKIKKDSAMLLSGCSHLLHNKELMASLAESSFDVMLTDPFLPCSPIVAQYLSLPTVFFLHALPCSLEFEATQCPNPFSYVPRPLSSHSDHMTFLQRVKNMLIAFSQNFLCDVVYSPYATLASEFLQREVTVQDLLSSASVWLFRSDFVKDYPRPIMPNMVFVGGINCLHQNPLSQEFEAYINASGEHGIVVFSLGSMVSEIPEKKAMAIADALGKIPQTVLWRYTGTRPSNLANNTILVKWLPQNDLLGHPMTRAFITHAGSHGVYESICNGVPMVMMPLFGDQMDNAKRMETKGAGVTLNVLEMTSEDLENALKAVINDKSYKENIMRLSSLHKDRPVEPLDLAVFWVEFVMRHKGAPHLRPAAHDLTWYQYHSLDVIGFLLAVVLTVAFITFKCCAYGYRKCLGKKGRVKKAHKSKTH
Procedure, shortened: (§2)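 Glucuronidation of UGT-selective substrates was measured in human liver microsomes with and without test compound, using a rank-order approach. Standard inhibitors for each isoform were incubated in parallel as positive controls.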

UGT1A9 = UGT1A9 (Homo sapiens, UniProt O60656); assay: UGT1A9 inhibition in human liver microsomes; assay type: in vitro ADME
UGT1A9, sequence (O60656 26-530): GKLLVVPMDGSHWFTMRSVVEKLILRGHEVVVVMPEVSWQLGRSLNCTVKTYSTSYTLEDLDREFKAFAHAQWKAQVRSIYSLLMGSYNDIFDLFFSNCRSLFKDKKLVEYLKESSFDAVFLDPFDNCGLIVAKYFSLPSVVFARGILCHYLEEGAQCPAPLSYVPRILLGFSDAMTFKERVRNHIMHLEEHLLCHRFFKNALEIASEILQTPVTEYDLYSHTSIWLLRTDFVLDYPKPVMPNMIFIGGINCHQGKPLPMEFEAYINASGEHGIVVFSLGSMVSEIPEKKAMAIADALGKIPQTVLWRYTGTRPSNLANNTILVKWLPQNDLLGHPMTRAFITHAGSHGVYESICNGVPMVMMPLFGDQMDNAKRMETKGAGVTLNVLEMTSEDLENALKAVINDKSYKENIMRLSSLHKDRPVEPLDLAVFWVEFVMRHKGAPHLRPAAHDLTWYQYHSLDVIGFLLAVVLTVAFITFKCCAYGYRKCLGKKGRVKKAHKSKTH
Procedure, shortened: as §2

[5] = midazolam 1 mg and dabigatran etexilate 75 mg cocktail, darolutamide 600 mg
[6] = read-out: IC50, CYP3A4 (with pre-incubation), substrate midazolam, 30 min pre-incubation
[7] = read-out: IC50, CYP3A4 (with pre-incubation), substrate testosterone, 30 min pre-incubation
[8] = read-out: IC50, CYP3A4, substrate midazolam
[9] = read-out: IC50, CYP3A4, substrate testosterone

Structure (SMILES) | tmax in the presence and absence of darolutamide [1] | t½ in the presence and absence of darolutamide [1] | reduction in Cmax with co-administered darolutamide versus alone [1, 5] [%] | IC50 (CYP1A2) [µM] | IC50 (CYP2D6) [µM] | IC50 (CYP2C8) [µM] | IC50 (CYP2E1) [µM] | IC50 (CYP2A6) [µM] | plasma concentration of unbound drug [4] [µM] | IC50 (CYP2C19) [µM] | IC50 (CYP3A4; [6]) [µM] | IC50 (CYP3A4; [7]) [µM] | IC50 (CYP3A4; [8]) [µM] | IC50 (CYP3A4; [9]) [µM] | IC50 (CYP2C9) [µM] | IC50 (CYP2B6) [µM] | IC50 (UGT1A1) [µM] | also measured
[H]/N=C(/N)c1ccc(NCc2nc3cc(C(=O)N(CCC(=O)O)c4ccccn4)ccc3n2C)cc1 [non-conjugated dabigatran, dabigatran] | comparable | comparable | 16 | – | – | – | – | – | – | – | – | – | – | – | – | – | – | reduction in AUC with co-administered darolutamide versus alone [1, 5]: 9%
CC(C)c1nc(N(C)S(C)(=O)=O)nc(-c2ccc(F)cc2)c1/C=C/[C@@H](O)C[C@@H](O)CC(=O)O [rosuvastatin] | – | – | – | – | – | – | – | – | – | – | – | – | – | – | – | – | – | fraction absorbed (fa) [2]: 0.5; AUC(0–24) ([2]; single dose of 5 mg rosuvastatin, healthy subjects, fasted condition): 0.0192 µg·h/mL; effect of darolutamide comedication on t½ ([3]; healthy subjects): did not affect; increase in rosuvastatin exposure with darolutamide ([3]; healthy subjects, rosuvastatin 5 mg, darolutamide 600 mg twice daily): approximately fivefold; observed exposure as % of the reported fasted AUC(0–24) ([3]; human, in vivo): 34%; incidence of treatment-emergent AEs, alone versus with concomitant darolutamide ([3]; single doses of rosuvastatin 5 mg): similar
Cc1ncc2n1-c1ccc(Cl)cc1C(c1ccccc1F)=NC2 [midazolam] | comparable | comparable | ~32 | – | – | – | – | – | – | – | – | – | – | – | – | – | – | –
C[C@@H](Cn1ccc(-c2ccc(C#N)c(Cl)c2)n1)NC(=O)c1cc([C@@H](C)O)[nH]n1 [(S,R)-darolutamide] | – | – | – | > 50 | > 50 | 36.2 | > 50 | > 50 | < 0.6 | 46.7 | > 50 | > 50 | > 50 | > 50 | 22.6 | > 50 | 26.5 | IC50 (UGT1A9; read-out: IC50, UGT1A9, substrate propofol): 12.5 µM; Ki (UGT1A9; read-out: Ki, UGT1A9): 6.32 µM
C[C@H](O)c1cc(C(=O)N[C@@H](C)Cn2ccc(-c3ccc(C#N)c(Cl)c3)n2)n[nH]1 [(S,S)-darolutamide] | – | – | – | > 50 | 40.2 | 46.3 | > 50 | > 50 | < 0.6 | > 50 | > 50 | > 50 | > 50 | > 50 | > 50 | > 50 | 31.7 | –
